Laboratory results published in ChEMBL document CHEMBL1126705, “16 beta-([18F]fluoro)estrogens: systematic investigation of a new series of fluorine-18-labeled estrogens as potential imaging agents for estrogen-receptor-positive breast tumors” (J Med Chem, 1993).

Assays:
Rattus norvegicus [1] = test: Tested in vivo for the biodistribution in rat uterus/blood at 1 hour after intravenous dose of 50 microCi of the drug and 15 ug of estradiol; assay type: ADME, organism-based
In short: (§1)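 Female Sprague-Dawley rats, 25 days old (~40–53 g), ether-anesthetized, given the 18F-labeled estrogen iv via femoral vein in 10% ethanol saline. […] Others were sacrificed by decapitation at 1 or 3 h. Blood and organs were excised, weighed and gamma counted as % injected dose/g, mean ± SD, typically n = 5 (4–6).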

Rattus norvegicus [2] = test: Tested in vivo for the biodistribution in rat uterus/muscle after 3 hours following an intravenous dose of 50 microCi of drug in 10%ethanol saline; assay type: ADME, organism-based, Muscle tissue; in short: as §1
Rattus norvegicus [3] = test: Tested in vivo for the biodistribution in rat uterus/muscle at 1 hour after intravenous dose of 50 microCi of drug in 10%ethanol saline; assay type: ADME, organism-based, Muscle tissue; in short: as §1
Rattus norvegicus [4] = test: Tested in vivo for the biodistribution in rat uterus/muscle at 1 hour after intravenous dose of 50 microCi of the drug and 15 ug of estradiol; assay type: ADME, organism-based, Muscle tissue; in short: as §1
Rattus norvegicus [5] = test: Tested in vivo for the biodistribution in blood of female rat after 3 hours following an intravenous dose of 50 microCi of drug in 10%ethanol saline; assay type: ADME, organism-based
In short: (§2)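 Ether-anesthetized 25-day-old female Sprague-Dawley rats (~40–53 g) got the [18F] tracer in 10% ethanol saline via femoral vein. Rats were decapitated at 1 or 3 h, and blood and organs were weighed and gamma-counted. Values are % injected dose/g as mean ± SD, n = 5 per time point.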

Rattus norvegicus [6] = test: Tested in vivo for the biodistribution in rat bone at 1 hour after intravenous dose of 50 microCi of drug in 10%ethanol saline; assay type: ADME, organism-based, Bone element; in short: as §2
Rattus norvegicus [7] = test: Tested in vivo for the biodistribution in rat bone at 1 hour after intravenous dose of 50 microCi of the drug and 15 ug of estradiol; assay type: ADME, organism-based, Bone element
Rattus norvegicus [8] = test: Tested in vivo for the biodistribution in rat ovaries after 3 hours following an intravenous dose of 50 microCi of drug in 10%ethanol saline; assay type: ADME, organism-based, Female gonad
In short: (§3)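 Immature (25-day-old) female Sprague-Dawley rats, ether-anesthetized, given the fluorine-18-labeled estrogen by femoral vein injection in 10% ethanol saline. […] Other groups were killed by decapitation at 1 or 3 h. Blood and organs were weighed and gamma-counted. Data are % injected dose/g, mean ± SD, typically n = 5 per group.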

Rattus norvegicus [9] = test: Tested in vivo for the biodistribution in rat ovaries at 1 hour after intravenous dose of 50 microCi of drug in 10%ethanol saline; assay type: ADME, organism-based, Female gonad; in short: as §3
Rattus norvegicus [10] = test: Tested in vivo for the biodistribution in rat ovaries at 1 hour after intravenous dose of 50 microCi of the drug and 15 ug of estradiol; assay type: ADME, organism-based, Female gonad; in short: as §3
Rattus norvegicus [11] = test: Tested in vivo for the biodistribution in rat muscle after 3 hours following an intravenous dose of 50 microCi of drug in 10%ethanol saline; assay type: ADME, organism-based, Muscle tissue; in short: as §3
Rattus norvegicus [12] = test: Tested in vivo for the biodistribution in rat muscle at 1 hour after intravenous dose of 50 microCi of drug in 10%ethanol saline; assay type: ADME, organism-based, Muscle tissue; in short: as §3
Rattus norvegicus [13] = test: Tested in vivo for the biodistribution in rat muscle at 1 hour after intravenous dose of 50 microCi of the drug and 15 ug of estradiol; assay type: ADME, organism-based, Muscle tissue; in short: as §3
Rattus norvegicus [14] = test: Tested in vivo for the biodistribution in rat thymus after 3 hours following an intravenous dose of 50 microCi of drug in 10%ethanol saline; assay type: ADME, organism-based; in short: as §3
Rattus norvegicus [15] = test: Tested in vivo for the biodistribution in rat thymus at 1 hour after intravenous dose of 50 microCi of drug in 10%ethanol saline; assay type: ADME, organism-based; in short: as §3
Rattus norvegicus [16] = test: Tested in vivo for the biodistribution in rat thymus at 1 hour after intravenous dose of 50 microCi of the drug and 15 ug of estradiol; assay type: ADME, organism-based; in short: as §3
Rattus norvegicus [17] = test: Tested in vivo for the biodistribution in rat uterus after 3 hours following an intravenous dose of 50 microCi of drug in 10%ethanol saline; assay type: ADME, organism-based; in short: as §3
Rattus norvegicus [18] = test: Tested in vivo for the biodistribution in rat uterus at 1 hour after intravenous dose of 50 microCi of drug in 10%ethanol saline; assay type: ADME, organism-based; in short: as §1
Rattus norvegicus [19] = test: Tested in vivo for the biodistribution in rat uterus at 1 hour after intravenous dose of 50 microCi of the drug and 15 ug of estradiol; assay type: ADME, organism-based; in short: as §1
Rattus norvegicus [20] = test: Tested in vivo for the biodistribution in rat uterus/blood after 3 hours following an intravenous dose of 50 microCi of drug in 10%ethanol saline; assay type: ADME, organism-based; in short: as §1
Rattus norvegicus [21] = test: Tested in vivo for the biodistribution in blood of female rat at 1 hour after intravenous dose of 50 microCi of drug in 10%ethanol saline; assay type: ADME, organism-based; in short: as §2
Rattus norvegicus [22] = test: Tested in vivo for the biodistribution in blood of female rat at 1 hour after intravenous dose of 50 microCi of the drug and 15 u g of estradiol; assay type: ADME, organism-based
Rattus norvegicus [23] = test: Tested in vivo for the biodistribution in rat bone after 3 hours following an intravenous dose of 50 microCi of drug in 10%ethanol saline; assay type: ADME, organism-based, Bone element; in short: as §2
Rattus norvegicus [24] = test: Tested in vivo for the biodistribution in rat fat at 1 hour after intravenous dose of 50 microCi of drug in 10%ethanol saline; assay type: ADME, organism-based, Adipose tissue; in short: as §2
Rattus norvegicus [25] = test: Tested in vivo for the biodistribution in rat fat at 1 hour after intravenous dose of 50 microCi of the drug and 15 ug of estradiol; assay type: ADME, organism-based, Adipose tissue
Rattus norvegicus [26] = test: Tested in vivo for the biodistribution in rat kidney after 3 hours following an intravenous dose of 50 microCi of drug in 10%ethanol saline; assay type: ADME, organism-based; in short: as §2
Rattus norvegicus [27] = test: Tested in vivo for the biodistribution in rat kidney at 1 hour after intravenous dose of 50 microCi of drug in 10%ethanol saline; assay type: ADME, organism-based; in short: as §2
Rattus norvegicus [28] = test: Tested in vivo for the biodistribution in rat kidney at 1 hour after intravenous dose of 50 microCi of the drug and 15 u g of estradiol; assay type: ADME, organism-based; in short: as §3
Rattus norvegicus [29] = test: Tested in vivo for the biodistribution in rat liver after 3 hours following an intravenous dose of 50 microCi of drug in 10%ethanol saline; assay type: ADME, organism-based; in short: as §3
Rattus norvegicus [30] = test: Tested in vivo for the biodistribution in rat liver at 1 hour after intravenous dose of 50 microCi of drug in 10%ethanol saline; assay type: ADME, organism-based; in short: as §3
Rattus norvegicus [31] = test: Tested in vivo for the biodistribution in rat liver at 1 hour after intravenous dose of 50 microCi of the drug and 15 u g of estradiol; assay type: ADME, organism-based; in short: as §3
[32] = Partition coefficient (logP); assay type: physicochemical; details: octanol/water
In short: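 Octanol/water log P estimated from log k'w measured by reversed-phase HPLC (Minick method) on a C8 silica column.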

[33] = biological target: T1, Alpha-fetoprotein (Rattus norvegicus) (UniProt P02773); test: Relative binding affinity for Alphafetoprotein
T1 sequence (whole entry): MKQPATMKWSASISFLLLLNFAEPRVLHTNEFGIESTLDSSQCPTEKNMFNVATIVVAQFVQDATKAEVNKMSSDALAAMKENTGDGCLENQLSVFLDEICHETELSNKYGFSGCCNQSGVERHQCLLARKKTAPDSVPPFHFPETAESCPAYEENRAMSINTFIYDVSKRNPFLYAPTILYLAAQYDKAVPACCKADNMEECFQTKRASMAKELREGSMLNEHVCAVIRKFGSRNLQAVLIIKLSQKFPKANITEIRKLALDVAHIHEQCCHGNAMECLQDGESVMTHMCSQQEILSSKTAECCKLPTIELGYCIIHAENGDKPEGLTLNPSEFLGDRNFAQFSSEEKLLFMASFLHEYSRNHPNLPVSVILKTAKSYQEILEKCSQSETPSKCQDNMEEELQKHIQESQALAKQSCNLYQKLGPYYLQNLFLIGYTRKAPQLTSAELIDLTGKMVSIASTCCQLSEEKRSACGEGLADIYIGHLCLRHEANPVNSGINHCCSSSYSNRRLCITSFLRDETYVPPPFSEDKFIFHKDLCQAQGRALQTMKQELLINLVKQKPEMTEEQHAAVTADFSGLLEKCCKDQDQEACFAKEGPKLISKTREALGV

[34] = biological target: T2, Sex hormone-binding globulin (Homo sapiens) (UniProt P04278); test: Relative binding affinity against sex steroid binding protein (SBP)
T2 sequence (whole entry): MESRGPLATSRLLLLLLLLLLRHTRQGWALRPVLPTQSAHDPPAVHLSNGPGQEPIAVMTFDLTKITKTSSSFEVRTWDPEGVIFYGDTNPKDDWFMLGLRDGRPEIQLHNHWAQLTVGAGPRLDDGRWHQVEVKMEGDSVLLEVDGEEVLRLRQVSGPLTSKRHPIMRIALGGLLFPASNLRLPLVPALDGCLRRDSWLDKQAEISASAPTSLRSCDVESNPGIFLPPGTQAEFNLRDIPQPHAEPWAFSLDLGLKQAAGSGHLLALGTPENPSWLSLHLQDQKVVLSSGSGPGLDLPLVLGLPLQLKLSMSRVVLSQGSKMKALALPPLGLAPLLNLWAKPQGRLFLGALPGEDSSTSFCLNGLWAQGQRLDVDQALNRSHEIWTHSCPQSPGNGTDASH

[35] = Tested in vivo for the biodistribution in rat fat after 3 hours following an intravenous dose of 50 microCi of drug in 10%ethanol saline; set-up: species or system Adipose tissue; in short: as §2
Rattus norvegicus [36] = test: Tested in vivo for the biodistribution in rat uterus/blood at 1 hour after intravenous dose of 50 microCi of drug in 10%ethanol saline; assay type: ADME, organism-based; in short: as §1
[37] = biological target: T3, Estrogen receptor (Rattus norvegicus) (UniProt P06211+Q62986)
[38] = biological target: T3, Estrogen receptor (Rattus norvegicus); remark: listed apart in the source

CO[C@H]1C[C@]2(C)[C@@H](O)[C@@H](F)C[C@H]2[C@@H]2CCc3cc(O)ccc3[C@H]21
Injected (dose/g) (Rattus norvegicus [1]): 3.73% | Injected (Rattus norvegicus [2]): 47.73% | Injected (dose/g) (Rattus norvegicus [3]): 25.57% | Injected (dose/g) (Rattus norvegicus [4]): 4.49% | Injected (Rattus norvegicus [5]): 0.117% | Injected (dose/g) (Rattus norvegicus [6]): 0.515% | Injected (dose/g) (Rattus norvegicus [7]): 0.604% | Injected (Rattus norvegicus [8]): 1.409% | Injected (Rattus norvegicus [9]): 2.466% | Injected (Rattus norvegicus [10]): 0.417% | Injected (dose/g) (Rattus norvegicus [11]): 0.107% | Injected (dose/g) (Rattus norvegicus [12]): 0.251% | Injected (Rattus norvegicus [13]): 0.149% | Injected (dose/g) (Rattus norvegicus [14]): 0.175% | Injected (dose/g) (Rattus norvegicus [15]): 0.391% | Injected (dose/g) (Rattus norvegicus [16]): 0.135% | Injected (Rattus norvegicus [17]): 4.813% | Injected (dose/g) (Rattus norvegicus [18]): 6.12% | Injected (Rattus norvegicus [19]): 0.671% | Injected (Rattus norvegicus [20]): 43.47% | Injected (Rattus norvegicus [21]): 0.148% | Injected (Rattus norvegicus [22]): 0.184% | Injected (Rattus norvegicus [23]): 0.646% | Injected (Rattus norvegicus [24]): 0.516% | Injected (Rattus norvegicus [25]): 0.338% | Injected (Rattus norvegicus [26]): 0.429% | Injected (Rattus norvegicus [27]): 0.946% | Injected (dose/g) (Rattus norvegicus [28]): 0.579% | Injected (dose/g) (Rattus norvegicus [29]): 0.893% | Injected (Rattus norvegicus [30]): 1.178% | Injected (Rattus norvegicus [31]): 1.397% | logP [32]: 2.35 | relative binding affinity (RBA) [33]: 0.062 | relative binding affinity (RBA) [34]: 0.087 | Injected [35]: 0.402% | Injected (dose/g) (Rattus norvegicus [36]): 41.7% | NSB [37]: 0.39 | BSI [38]: 34
